The values below come from ChEMBL document CHEMBL1143847, “Competitive inhibitors of the CphA metallo-beta-lactamase from Aeromonas hydrophila” (Antimicrob Agents Chemother, 2007).

A word on the Km: it is the substrate concentration at which the rate is half of its maximum. Broadly, the kcat is the maximal rate divided by the concentration of active sites.

Substrate in series [1]: C[C@@H](O)[C@H]1C(=O)N2C(C(=O)O)=C(SCCNC=N)C[C@H]12
The experiment in a line: Activity of Aeromonas hydrophila beta lactamase CphA at pH 7.0. The procedure, abridged: (§1)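 Wild-type CphA kinetics with imipenem as substrate, measured in a mixed buffer adjusted to the stated pH with HCl or NaOH. The buffer held 40 mM sodium acetate, 20 mM each of cacodylate, MOPS, TAPS, CHES and CAPS, and 20 μg/ml BSA. Runs were at 30°C in thermostatted cells. Km and kcat came from initial rates. At pH 10 only kcat/Km was taken, because imipenem hydrolyses spontaneously.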

Substrate in series [2]: C[C@@H](O)[C@H]1C(=O)N2C(C(=O)O)=C(SCCNC=N)C[C@H]12
Put plainly: Activity of Aeromonas hydrophila beta lactamase CphA at pH 9.0. The procedure, abridged:
as §1

Substrate in series [3]: C[C@@H](O)[C@H]1C(=O)N2C(C(=O)O)=C(SCCNC=N)C[C@H]12
The experiment in a line: Activity of Aeromonas hydrophila beta lactamase CphA at pH 8.0. The procedure, abridged:
as §1

B1: Beta-lactamase (Aeromonas hydrophila), Q44079 (protein)
chain: MMKGWMKCGLAGAVVLMASFWGGSVRAAGMSLTQVSGPVYVVEDNYYVQENSMVYFGAKGVTVVGATWTPDTARELHKLIKRVSRQPVLEVINTNYHTDRAGGNAYWKSIGAKVVSTRQTRDLMKSDWAEIVAFTRKGLPEYPDLPLVLPNVVHEGDFTLQEGKLRAFYAGPAHTPDGIFVYFPDQQVLYGNCILKEKLGNLSFADVKAYPRTLERLKAMKLPIKTVVGGHDSPLHGPELIDHYEALIKAAPQS
As to B1, the Km in series [1] was 120 µM; in series [2] it was 63 µM; in series [3], 83 µM. The kcat in series [1] is 210 s⁻¹; in series [2] it was 49 s⁻¹; in series [3] it was 140 s⁻¹.
